Experimental data of several laboratories.
Each line is one published result; the experiments were not run side by side.
Target: Atypical kinase COQ8A, mitochondrial (COQ8A, Homo sapiens, UniProt Q8NI60)

C[C@@H]1CN(c2cc(-c3nn(C)c4ccc(OC5(C)CC5)cc34)ncn2)C[C@H](C)O1 — remaining binding (cell-free assay; competition with immobilised ligand; 1 µM): 100%
C[C@@H](c1ccc(-n2cnc3c(N)ncnc32)cc1)N1CCc2nn(C)c(Cc3ccccc3)c2C1=O — remaining binding (binding; competition with immobilised ligand; 0.1 µM): 84%
FC(F)(F)c1ccc2c(c1)nc(-c1cccnc1)n2C1CC1 — remaining binding (cell-free assay; competition with immobilised ligand; 1 µM): 100%
CNC(=O)[C@@H]1CC[C@@H](n2c(-c3ccc4cnccc4c3)nc3ccc(C(=O)NCc4cccc(C(N)=O)c4)cc32)C1 — remaining binding (binding; competition with immobilised ligand; 1 µM): 100%
O=C(Nc1c[nH]nc1C(=O)NC1CCNCC1)c1cc(F)cc(F)c1 — remaining binding (binding; competition with immobilised ligand; 1 µM): 100%
CN(CCCC(F)(F)F)c1nccc(-c2cnn3ncccc23)n1 — remaining binding (binding; 1 µM): 99%
CCC(=O)N[C@@H]1CC[C@H](C(=O)N(C)c2ccc(-c3nc4ccccc4o3)cc2)C1 — remaining binding (cell-free assay; competition with immobilised ligand; 1 µM): 99%
COc1cnc(Nc2cccc(S(N)(=O)=O)c2)nc1N1CCN(c2ccccc2)C(=O)C1 — remaining binding (binding; competition with immobilised ligand; 1 µM): 100%
CN(C)c1nccc(-c2cnn3ncccc23)n1 — remaining binding (binding; 1 µM): 88%
Cc1cnc(Nc2ccc(C(=O)N3CCC(N4CCCC4)CC3)cc2)nc1-c1cc2ccccc2s1 — remaining binding (binding; competition with immobilised ligand; 1 µM): 85%
NS(=O)(=O)c1cc(NC(=O)C2(c3ccccc3Cl)CC2)ccc1Oc1cccc(Cl)c1 — remaining binding (cell-free assay; competition with immobilised ligand; 1 µM): 100%
O=C(NCCCN1CCOCC1)c1ccc(Nc2ncc(Cl)c(-c3ccc(Cl)s3)n2)cc1 — remaining binding (binding; competition with immobilised ligand; 1 µM): 100%
Nc1ncc2c(n1)-c1c([nH]c3ccc(C#CC4CC4)cc13)CCCC2 — remaining binding (binding; competition with immobilised ligand; 1 µM): 96%
O=C(c1ccc(Nc2ncc(Cl)c(-c3cc4ccccc4s3)n2)cc1)N1CCC(N2CCCC2)CC1 — remaining binding (binding; competition with immobilised ligand; 1 µM): 78%
C[C@@H]1CN(c2ccc3ncc(-c4ccc5[nH]nc(C6CC6)c5c4)n3n2)C[C@H](C)O1 — remaining binding (binding; competition with immobilised ligand; 0.5 µM): 100%
N[C@H]1CCN(c2nccc(-c3cnn4ncccc34)n2)C1 — remaining binding (binding; 1 µM): 79%
N#Cc1ccccc1CSc1nnc2c(n1)[nH]c1ccccc12 — remaining binding (binding; competition with immobilised ligand; 10 µM): 95%
C[C@@H]1CCN(c2nccc(-c3cnn4ncccc34)n2)C1 — remaining binding (binding; 1 µM): 100%
C[C@H](c1ccnc(Nc2nc3ccc(-c4cc(N(C)C)ncn4)cc3[nH]2)c1)N1CCN(C(=O)CC(F)(F)F)CC1 — remaining binding (cell-free assay; competition with immobilised ligand; 0.1 µM): 100%
F[C@@H]1CCN(c2nccc(-c3cnn4ncccc34)n2)C1 — remaining binding (binding; 1 µM): 100%
Cc1cc(NC(=O)c2cccc(S(F)(F)(F)(F)F)c2)cc(-n2ccn3nc(-c4cccnc4)cc23)c1 — remaining binding (cell-free assay; competition with immobilised ligand; 1 µM): 82.8%
COc1ccnn2ncc(-c3ccnc(N(C)C)n3)c12 — remaining binding (binding; 1 µM): 100%
Cc1nc(Cc2cccc(C(F)(F)F)c2)sc1-c1ccc(C(N)=O)nc1 — remaining binding (cell-free assay; competition with immobilised ligand; 1 µM): 62%
